Source: ChEMBL document CHEMBL4400528, “Discovery and Optimization of Selective and in Vivo Active Inhibitors of the Lysophosphatidylserine Lipase α/β-Hydrolase Domain-Containing 12 (ABHD12)” (J Med Chem, 2019)
One block for each compound: values may come before it. Activity calls are given as the source filed them. No cut-off for these calls is given here.

Experiments:
[1] = target: T1, Lysophosphatidylserine lipase ABHD12 (Mus musculus) (UniProt Q99LR1); assay: Binding affinity to ABHD12 in mouse brain membrane proteome at 0.016 to 10 uM incubated for 45 mins by CuAAC fluorescence dependent gel-based competitive ABPP assay; type: cell membranes
T1 sequence (whole entry): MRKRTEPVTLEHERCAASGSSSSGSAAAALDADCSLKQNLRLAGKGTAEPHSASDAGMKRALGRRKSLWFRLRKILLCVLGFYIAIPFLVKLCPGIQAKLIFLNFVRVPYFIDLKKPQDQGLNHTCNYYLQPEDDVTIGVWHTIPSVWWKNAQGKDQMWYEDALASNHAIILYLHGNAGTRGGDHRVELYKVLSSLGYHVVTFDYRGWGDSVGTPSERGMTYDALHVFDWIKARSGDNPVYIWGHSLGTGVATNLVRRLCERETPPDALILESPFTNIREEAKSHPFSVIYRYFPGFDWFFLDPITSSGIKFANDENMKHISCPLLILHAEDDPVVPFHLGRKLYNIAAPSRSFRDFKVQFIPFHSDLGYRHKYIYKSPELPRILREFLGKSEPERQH
Outline: (§1)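 Mouse brain membrane proteome (1 mg/mL) preincubated with inhibitor for 45 min at 37 °C. Labelled with FP-Rh (1 μM) or JJH350 (2 μM) for 45 min at 37 °C. JJH350 samples were clicked to Rh-N3 (25 μM) by CuAAC for 60 min at room temperature. Read by 10% SDS-PAGE and in-gel fluorescence scanning. Band intensity taken relative to control (100%), and IC50 from log(inhibitor) vs normalized response.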

[2] = target: T2, Monoacylglycerol lipase ABHD6 (Mus musculus) (UniProt Q8R2Y0); assay: Binding affinity to ABHD6 in mouse brain membrane proteome at 0.016 to 10 uM incubated for 45 mins by CuAAC fluorescence dependent gel-based competitive ABPP assay; type: cell membranes; outline: as §1
T2 sequence (whole entry): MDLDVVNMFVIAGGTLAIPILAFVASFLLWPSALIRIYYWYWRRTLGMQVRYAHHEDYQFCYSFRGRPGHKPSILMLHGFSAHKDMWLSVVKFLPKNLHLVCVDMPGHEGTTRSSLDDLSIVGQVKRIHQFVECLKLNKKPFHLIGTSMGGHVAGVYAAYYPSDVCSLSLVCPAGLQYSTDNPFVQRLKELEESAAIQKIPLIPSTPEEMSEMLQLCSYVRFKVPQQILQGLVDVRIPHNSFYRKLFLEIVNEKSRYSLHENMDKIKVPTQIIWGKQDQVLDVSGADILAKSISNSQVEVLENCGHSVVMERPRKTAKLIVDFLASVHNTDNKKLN

[3] = target: T3, Lysophosphatidylserine lipase ABHD12 (Mus musculus, UniProt Q99LR1); assay: Inhibition of FP-Rh probe binding to ABHD12 in mouse brain membrane proteome incubated for 45 mins by CuAAC fluorescence dependent gel-based competitive ABPP assay; type: cell membranes; outline: as §1
T3 sequence (Q99LR1 whole entry): T1 sequence (whole entry)

[4] = tested on: MDA-MB-231; assay: Cytotoxicity against human MDA-MB-231 cells assessed as effect on cell viability at 1 uM after 72 hrs by CellTiter-Glo assay; type: cell-based; settings: mda-mb-231, 72 h
Outline: (§2)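 Cells seeded at 3,000 per well and left 24 h. Compounds then added at 0.1–10 μM final and incubated 72 h. Viability read by CellTiter-Glo luminescence and normalized to vehicle-treated controls.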

[5] = Toxicity in mouse at 30 mg/kg, po; type: organism-based; settings: in vivo
[6] = tested on: T98G; assay: Cytotoxicity against human T98G cells assessed as effect on cell viability at 1 uM after 72 hrs by CellTiter-Glo assay; type: cell-based; outline: as §2
[7] = Drug level in mouse peripheral regions at 30 mg/kg, po; type: ADME, organism-based; settings: in vivo, read-out: Drug uptake
[8] = Toxicity in mouse at 30 mg/kg, ip; type: organism-based; settings: in vivo
[9] = target: T4, Lysophosphatidylserine lipase ABHD12 (Homo sapiens) (UniProt Q8N2K0); assay: Inhibition of ABHD12 in PMA-differentiated human THP1 cells assessed as increase in CCL4 production treated simultaneously with IFN-gamma/LPS for 24 hrs and measured 6 to 24 hrs after stimulation
T4 sequence (whole entry): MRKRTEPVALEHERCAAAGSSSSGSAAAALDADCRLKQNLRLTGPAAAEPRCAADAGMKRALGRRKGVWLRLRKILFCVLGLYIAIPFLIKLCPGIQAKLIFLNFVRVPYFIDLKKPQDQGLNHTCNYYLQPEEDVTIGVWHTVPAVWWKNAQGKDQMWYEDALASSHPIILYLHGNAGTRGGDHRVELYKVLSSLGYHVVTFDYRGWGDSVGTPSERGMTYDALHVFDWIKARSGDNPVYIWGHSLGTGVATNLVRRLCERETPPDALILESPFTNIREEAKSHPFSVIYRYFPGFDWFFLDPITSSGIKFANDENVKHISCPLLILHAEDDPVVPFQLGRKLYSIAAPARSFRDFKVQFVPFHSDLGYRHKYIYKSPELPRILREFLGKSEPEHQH
Outline: (§3)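 THP-1 cells grown in RPMI/10% FBS/0.05 mM 2-mercaptoethanol, plated 2.5×10^6 per well. Treated 24 h with 150 ng/mL PMA, washed, rested 24 h. Polarized to M1 with 20 ng/mL IFN-γ plus 10 pg/mL LPS for 24 h. Compound or DMSO (test 0.1–1 μM) present at every step. Media sampled 6 and 24 h after stimulation; cytokines by MSD V-Plex. Mean ± SEM, four biological experiments.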

[10] = tested on: HT-1080; assay: Cytotoxicity against human HT1080 cells assessed as effect on cell viability at 1 uM after 72 hrs by CellTiter-Glo assay; type: cell-based; settings: ht-1080, 72 h; outline: as §2
[11] = Drug level in mouse brain at 30 mg/kg, ip; type: ADME, organism-based; settings: in vivo, read-out: Drug uptake
[12] = Drug level in mouse peripheral regions at 30 mg/kg, ip; type: ADME, organism-based; settings: in vivo, read-out: Drug uptake
[13] = target: T4, Lysophosphatidylserine lipase ABHD12 (Homo sapiens); assay: Inhibition of ABHD12 in PMA-differentiated human THP1 cells assessed as increase in TNF-alpha production treated simultaneously with IFN-gamma/LPS for 24 hrs and measured 6 to 24 hrs after stimulation; outline: as §3
[14] = tested on: THP-1; assay: Cytotoxicity against human THP1 cells assessed as effect on cell viability at 1 uM after 72 hrs by CellTiter-Glo assay; type: cell-based; settings: thp-1, 72 h; outline: as §2
[15] = Drug level in mouse brain at 30 mg/kg, po; type: ADME, organism-based; settings: in vivo, read-out: Drug uptake
[16] = target: T4, Lysophosphatidylserine lipase ABHD12 (Homo sapiens); assay: Inhibition of ABHD12 in PMA-differentiated human THP1 cells assessed as increase in IL-1beta production treated simultaneously with IFN-gamma/LPS for 24 hrs and measured 6 to 24 hrs after stimulation; outline: as §3
[17] = target: T4, Lysophosphatidylserine lipase ABHD12 (Homo sapiens); assay: Inhibition of ABHD12 in PMA-differentiated human THP1 cells assessed as increase in CCL3 production treated simultaneously with IFN-gamma/LPS for 24 hrs and measured 6 to 24 hrs after stimulation; outline: as §3
[18] = target: T3, Lysophosphatidylserine lipase ABHD12; assay: Inhibition of JJH350 binding to ABHD12 in mouse brain membrane proteome incubated for 20 mins by CuAAC fluorescence dependent gel-based competitive ABPP assay; type: cell membranes
Outline: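 Brain membrane fraction (1 mg/mL; DPBS homogenate, 16,000 x g pellet) treated with inhibitor for 20 min at room temperature. JJH350 (2 μM) added for 45 min at 37 °C, then CuAAC with rhodamine-PEG3-azide, CuSO4, TBTA and TCEP for 1 h at room temperature. Run on 10% SDS-PAGE and read by in-gel fluorescence. ABHD12 band normalized to control-treated sample (100%); IC50 from log dose-response fit.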

Activity [1]: Active
Activity [2]: Active
IC50 [3]: 400 nM
Compound: C#CCOc1ccc(N2CCN(C(=O)ON3C(=O)C4CN(C(=O)c5ccc(Oc6ccccc6)cc5)CCN4C3=O)CC2)cc1 (stereo not drawn)

Compound: FC(F)(F)Oc1ccc(Oc2ccnc(N3CCC(NC(=S)Nc4cccnc4)CC3)c2Cl)c(Cl)c1
Activity [4]: Non-Toxic
Activity [5]: Non-Toxic
Activity [6]: Non-Toxic
concentration [7]: 3 to 9 µM
Activity [8]: Non-Toxic
inhibition [9]: Dose-dependent effect
Activity [10]: Non-Toxic
concentration [11]: 3 to 9 µM
concentration [12]: 3 to 9 µM
inhibition [13]: Dose-dependent effect
Activity [14]: Non-Toxic
concentration [15]: 3 to 9 µM
inhibition [16]: Dose-dependent effect
inhibition [17]: Dose-dependent effect
IC50 [18]: 11 nM
